Values after ≈ are worked out from the molar mass of the structure shown. Active and inactive are the calls of the source. No cut-off for these calls is given here.
Tests used:
[1] = test system: Aspergillus nidulans; test: Antifungal activity against Aspergillus nidulans ATCC 38163 after 48 hrs by microbroth dilution method; format: functional; conditions: ATCC 38163, 48 h
Procedure, shortened: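 Filamentous fungus MIC by broth microdilution, run in duplicate. All compounds are read as MIC-0 (complete inhibition).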

[2] = test system: Klebsiella pneumoniae; test: Antibacterial activity against Klebsiella pneumoniae ATCC 27736 by microdilution method; format: functional
Procedure, shortened: (§1)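 Broth microdilution MIC against the named bacterial strain, reported in μg/mL; each determination run at least in duplicate.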

[3] = Activity of AAC(3)-4 (unknown origin) assessed as compound acetylation activity by Ellman's method
[4] = test system: Bacillus subtilis; test: Antibacterial activity against Bacillus subtilis 168 by microdilution method; format: functional; conditions: subsp. subtilis str. 168; procedure, shortened: as §1
[5] = test system: Listeria monocytogenes; test: Antibacterial activity against Listeria monocytogenes ATCC 19115 by microdilution method; format: functional; procedure, shortened: as §1
[6] = test system: Staphylococcus aureus; test: Antibacterial activity against methicillin-resistant Staphylococcus aureus by microdilution method; format: functional
Procedure, shortened: (§2)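 Broth microdilution MIC, in μg/mL, against a panel of Gram-positive and Gram-negative strains. Run at least in duplicate.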

[7] = test system: Staphylococcus aureus; test: Antibacterial activity against Staphylococcus aureus ATCC 29213 by microdilution method; format: functional; procedure, shortened: as §1
[8] = test system: Staphylococcus aureus; test: Antibacterial activity against Staphylococcus aureus NRS382 (USA 100) by microdilution method; format: functional; procedure, shortened: as §1
[9] = test system: Staphylococcus aureus; test: Antibacterial activity against Staphylococcus aureus NRS383 (USA 200) by microdilution method; format: functional; procedure, shortened: as §1
[10] = test system: Staphylococcus aureus; test: Antibacterial activity against Staphylococcus aureus NRS385 (USA 300) by microdilution method; format: functional; procedure, shortened: as §2
[11] = test system: Staphylococcus aureus; test: Antibacterial activity against Staphylococcus aureus NRS22 (USA 600) by microdilution method; format: functional; procedure, shortened: as §1
[12] = test system: Staphylococcus epidermidis; test: Antibacterial activity against Staphylococcus epidermidis ATCC 12228 by microdilution method; format: functional; procedure, shortened: as §1
[13] = test system: Enterococcus; test: Antibacterial activity against vancomycin-resistant Enterococcus by microdilution method; format: functional; procedure, shortened: as §2
[14] = test system: Acinetobacter baumannii; test: Antibacterial activity against Acinetobacter baumannii ATCC 19606 by microdilution method; format: functional; procedure, shortened: as §1
[15] = test system: Enterobacter cloacae; test: Antibacterial activity against Enterobacter cloacae ATCC 13047 by microdilution method; format: functional; procedure, shortened: as §1
[16] = test system: Escherichia coli; test: Antibacterial activity against Escherichia coli MC1061 by microdilution method; format: functional; procedure, shortened: as §2
[17] = test system: Pseudomonas aeruginosa; test: Antibacterial activity against Pseudomonas aeruginosa ATCC 27853 by microdilution method; format: functional; procedure, shortened: as §1
[18] = test system: Salmonella enterica; test: Antibacterial activity against Salmonella enterica ATCC 14028 by microdilution method; format: functional; procedure, shortened: as §1
[19] = test system: Bacillus subtilis subsp. subtilis str. 168; test: Activity of Bacillus subtilis 168 APH(2'')-1a assessed as compound phosphorylation activity by Ellman's method
[20] = Activity of AAC(6')-1e/APH(2'')-1a (unknown origin) assessed as compound acetylation activity by Ellman's method
[21] = test system: Serratia marcescens; test: Activity of Serratia marcescens AAC(6')-2d assessed as compound acetylation activity by Ellman's method
[22] = test system: Mycobacterium tuberculosis; test: Activity of Mycobacterium tuberculosis AAC(2')-1c assessed as compound acetylation activity by Ellman's method
[23] = test system: Mycobacterium tuberculosis; test: Activity of Mycobacterium tuberculosis Eis assessed as compound acetylation activity by Ellman's method
[24] = test system: Candida albicans; test: Antifungal activity against azole-resistant Candida albicans ATCC 10231 after 48 hrs by microbroth dilution method; format: functional; conditions: ATCC 10231, 48 h
Procedure, shortened: (§3)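 Yeast MIC by broth microdilution, run in duplicate. The aminoglycoside compounds are read as MIC-0 (complete inhibition). Azoles are read as MIC-2 (50% inhibition).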

[25] = test system: Candida albicans; test: Antifungal activity against azole-resistant Candida albicans ATCC 64124 after 48 hrs by microbroth dilution method; format: functional; conditions: ATCC 64124, 48 h; procedure, shortened: as §3
[26] = test system: Candida albicans; test: Antifungal activity against azole-susceptible Candida albicans ATCC MYA-2876 after 48 hrs by microbroth dilution method; format: functional; conditions: ATCC MYA-2876, 48 h; procedure, shortened: as §3
[27] = test system: Candida albicans; test: Antifungal activity against azole-resistant Candida albicans ATCC 90819 after 48 hrs by microbroth dilution method; format: functional; conditions: ATCC 90819, 48 h; procedure, shortened: as §3
[28] = test system: Candida albicans; test: Antifungal activity against azole-susceptible Candida albicans ATCC MYA-2310 after 48 hrs by microbroth dilution method; format: functional; conditions: ATCC MYA-2310, 48 h; procedure, shortened: as §3
[29] = test system: Candida albicans; test: Antifungal activity against azole-resistant Candida albicans MYA-1237 after 48 hrs by microbroth dilution method; format: functional; conditions: MYA-1237, 48 h; procedure, shortened: as §3
[30] = test system: Candida albicans; test: Antifungal activity against azole-resistant Candida albicans MYA-1003 after 48 hrs by microbroth dilution method; format: functional; conditions: MYA-1003, 48 h; procedure, shortened: as §3
[31] = test system: Mycolicibacterium smegmatis; test: Antibacterial activity against Mycobacterium smegmatis MC2 155 by microdilution method; format: functional; conditions: str. MC2 155; procedure, shortened: as §2
[32] = Hemolytic activity against mouse RBC at 100 to 500 ug/ml after 60 mins; format: ADME, cell-based; conditions: erythrocyte, 1 h
[33] = test system: A549; test: Cytotoxicity against human A549 cells after 24 hrs by resazurin assay; format: cell-based; conditions: human, a549, 24 h
[34] = Cytotoxicity against human BEAS2B cells after 24 hrs by resazurin assay; format: cell-based, BEAS-2B; conditions: human, beas-2b

SMILES	MIC [1] [µg/mL]	MIC [2] [µg/mL]	Activity [3]	MIC [4] [µg/mL]	MIC [5] [µg/mL]	MIC [6] [µg/mL]	MIC [7] [µg/mL]	MIC [8] [µg/mL]	MIC [9] [µg/mL]	MIC [10] [µg/mL]	MIC [11] [µg/mL]	MIC [12] [µg/mL]	MIC [13] [µg/mL]	MIC [14] [µg/mL]	MIC [15] [µg/mL]	MIC [16] [µg/mL]	MIC [17] [µg/mL]	MIC [18] [µg/mL]	Activity [19]	Activity [20]	also measured
CCCCCCCCSC[C@H]1O[C@H](O[C@@H]2[C@@H](O)[C@H](O[C@H]3O[C@H](CN)[C@@H](O)C[C@H]3N)[C@@H](N)C[C@H]2N)[C@H](O)[C@@H](N)[C@@H]1O	125 (≈ 210 µM)	–	–	–	–	–	–	–	–	–	–	–	–	–	–	–	–	–	–	–	–
CCCCCCCCCCCCS(=O)(=O)C[C@@H]1O[C@@H](O[C@@H]2[C@@H](O)[C@H](O[C@@H]3O[C@@H](CN)[C@H](O)[C@@H](O)[C@@H]3N)[C@@H](N)C[C@H]2N)[C@@H](O)[C@H](N)[C@H]1O (stereo in doubt)	3.9 (≈ 5.57 µM)	128 (≈ 183 µM)	inactive	> 128	4 (≈ 5.72 µM)	64 (≈ 91.4 µM)	128 (≈ 183 µM)	64 (≈ 91.4 µM)	32 (≈ 45.7 µM)	64 (≈ 91.4 µM)	32 (≈ 45.7 µM)	> 128	32 (≈ 45.7 µM)	128 (≈ 183 µM)	> 128	> 128	16 (≈ 22.9 µM)	64 (≈ 91.4 µM)	inactive	inactive	Activity [21]: inactive; Activity [22]: inactive; Activity [23]: inactive; MIC [24]: 31.2 µg/mL (≈ 44.6 µM); MIC [25]: 31.2 µg/mL (≈ 44.6 µM); MIC [26]: 31.2 µg/mL (≈ 44.6 µM); MIC [27]: 62.5 µg/mL (≈ 89.3 µM); MIC [28]: 62.5 µg/mL (≈ 89.3 µM); MIC [29]: 62.5 µg/mL (≈ 89.3 µM); MIC [30]: 62.5 µg/mL (≈ 89.3 µM)
NC[C@H]1O[C@H](O[C@H]2[C@H](O)[C@@H](O[C@H]3O[C@H](CO)[C@@H](O)[C@H](N)[C@H]3O)[C@H](N)C[C@@H]2N)[C@H](O)[C@@H](O)[C@@H]1O [KANAMYCIN]	–	16 (≈ 33 µM)	–	2 (≈ 4.13 µM)	128 (≈ 264 µM)	128 (≈ 264 µM)	> 128	> 128	> 128	> 128	> 128	1 (≈ 2.06 µM)	> 128	4 (≈ 8.26 µM)	2 (≈ 4.13 µM)	8 (≈ 16.5 µM)	> 128	16 (≈ 33 µM)	–	–	MIC [31]: ≤ 0.25 µg/mL
CCCCCCCCCCSC[C@H]1O[C@H](O[C@@H]2[C@@H](O)[C@H](O[C@H]3O[C@H](CN)[C@@H](O)C[C@H]3N)[C@@H](N)C[C@H]2N)[C@H](O)[C@@H](N)[C@@H]1O	62.5 (≈ 100 µM)	–	–	–	–	–	–	–	–	–	–	–	–	–	–	–	–	–	–	–	–
OC(Cn1cncn1)(Cn1cncn1)c1ccc(F)cc1F [FLUCONAZOLE]	> 62.5	–	–	–	–	–	–	–	–	–	–	–	–	–	–	–	–	–	–	–	MIC50 [24]: 62.5 µg/mL (≈ 204 µM); MIC50 [25]: 125 µg/mL (≈ 408 µM); MIC50 [26]: 15.6 µg/mL (≈ 50.9 µM); MIC50 [27]: > 125 µg/mL; MIC50 [28]: > 125 µg/mL; MIC50 [29]: 62.5 µg/mL (≈ 204 µM); MIC50 [30]: 62.5 µg/mL (≈ 204 µM)
CCCCCCCCCCSC[C@@H]1O[C@@H](O[C@@H]2[C@@H](O)[C@H](O[C@@H]3O[C@@H](CN)[C@H](O)[C@@H](O)[C@@H]3N)[C@@H](N)C[C@H]2N)[C@@H](O)[C@H](N)[C@H]1O (stereo in doubt)	≤ 1.95	> 128	inactive	128 (≈ 200 µM)	2 (≈ 3.13 µM)	–	16 (≈ 25 µM)	–	–	32 (≈ 50 µM)	–	> 128	–	> 128	> 128	> 128	–	> 128	inactive	inactive	Activity [32]: Non-toxic; Activity [33]: Non-toxic; Activity [34]: Non-toxic; MIC [31]: 8 µg/mL (≈ 12.5 µM); Activity [21]: inactive; Activity [22]: inactive; Activity [23]: inactive; MIC [24]: 125 µg/mL (≈ 195 µM); MIC [25]: 125 µg/mL (≈ 195 µM); MIC [26]: 125 µg/mL (≈ 195 µM); MIC [27]: 125 µg/mL (≈ 195 µM); MIC [28]: 62.5 µg/mL (≈ 97.7 µM); MIC [29]: 125 µg/mL (≈ 195 µM); MIC [30]: 125 µg/mL (≈ 195 µM)
